Bioassay records: PubChem, Sanford-Burnham Center for Chemical Genomics
Only some compounds are listed: those with a hit (about 1.7% of all), similar ones and a draw of the others.
LMPTP block = blocks human LMPTP phosphatase; inhibition, % at 20 µM; AID 651560; recombinant LMPTP-A, OMFP fluorogenic substrate, fluorescence intensity; P24666; 360,000 compounds, 0.22% hits;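 active = compounds that cut the enzyme signal by at least half of the control window in the single-dose screen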;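 note: plate controls were DMSO wells with enzyme plus substrate for no effect and substrate without enzyme for full effect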
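Assay system: LMPTP-A, protein tyrosine phosphatase of low molecular weight / Medium: pH 6.0 Bis-Tris buffer with DTT and Triton X-100 / Schedule: 50 min enzyme reaction at room temperature, protected from light / Measured by: endpoint fluorescence intensity from OMFP dephosphorylation / Read-out basis: % inhibition relative to no-enzyme and uninhibited control wells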
Scp-1 inhibitor = Scp-1 (human) phosphatase inhibition; Q9GZU7; AID 493091; inhibition, % at 20 µM; Recombinant Scp1, phosphopeptide, malachite green phosphate absorbance; 340,000 compounds, 0.88% hits;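 active = inhibition above about 50% at 20 µM, limit read from the data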;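 note: plate controls were DMSO wells with enzyme for no effect and wells lacking enzyme for full effect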
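Test system: SCP-1 phosphatase catalytic domain, residues 76-261 | Compound dosing: One concentration, 20 µM, with 1.0% DMSO | Schedule: 45 min room-temperature reaction, 5 min colour, 30 min stabiliser | Detection: Absorbance at 630 nm | Read-out basis: % inhibition of SCP-1 phosphate liberation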
DNMT1 block = DNMT1 (human) enzyme inhibition; inhibition (reported as % activation of signal), % at 10 µM; AID 588458; P26358; DNMT1 molecular beacon, Hinp1I cleavage, fluorescence; 360,000 compounds, 0.83% hits; in the data active = inhibition above about 50%
STEP inh = blocks human striatal-enriched tyrosine phosphatase; recombinant STEP, OMFP fluorogenic substrate, fluorescence; inhibition, % at 20 µM; 360,000 compounds, 0.25% hits;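 active = inhibition at 20 µM, scaled per plate between control wells, above about 37%, limit read from the data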;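 note: 0% = DMSO with enzyme and substrate and 100% = substrate only without enzyme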
Target sequence (P54829 whole entry, looked up): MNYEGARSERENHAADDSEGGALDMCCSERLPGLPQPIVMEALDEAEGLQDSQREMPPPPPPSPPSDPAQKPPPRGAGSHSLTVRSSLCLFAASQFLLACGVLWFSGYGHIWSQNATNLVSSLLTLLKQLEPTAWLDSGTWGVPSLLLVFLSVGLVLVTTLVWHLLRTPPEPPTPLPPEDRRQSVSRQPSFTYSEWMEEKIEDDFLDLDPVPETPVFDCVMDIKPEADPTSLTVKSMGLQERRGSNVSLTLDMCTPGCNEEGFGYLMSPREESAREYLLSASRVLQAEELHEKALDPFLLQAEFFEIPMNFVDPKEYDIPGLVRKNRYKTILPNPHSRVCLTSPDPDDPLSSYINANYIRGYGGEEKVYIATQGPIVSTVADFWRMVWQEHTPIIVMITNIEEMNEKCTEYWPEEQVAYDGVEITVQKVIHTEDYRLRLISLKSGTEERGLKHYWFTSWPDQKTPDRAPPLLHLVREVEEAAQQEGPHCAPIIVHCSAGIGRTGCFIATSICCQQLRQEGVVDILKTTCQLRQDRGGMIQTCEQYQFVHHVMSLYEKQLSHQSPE
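Test system: STEP tyrosine phosphatase / Reagent: OMFP at 25 µM / Doses: 20 µM, 1% DMSO / Read-out: percent inhibition scaled to no-enzyme and uninhibited-enzyme controls, plate-pattern corrected / Detection: FITC-channel fluorescence of OMFP product / Medium: Bis-Tris buffer pH 6.0, 2.5 mM DTT, 0.005% Tween 20 / Schedule: 20 min at room temperature, dark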
SUMO1-SIM PPI = modulators of human SUMO1-mediated protein-protein interactions; P63165; SUMO1 binding to a labelled peptide, TR-FRET, 1 h; inhibition, % at 20 µM; AID 602429; 360,000 compounds, 0.33% hits; in the data active = inhibition above about 37%
Target sequence (P63165 whole entry, looked up): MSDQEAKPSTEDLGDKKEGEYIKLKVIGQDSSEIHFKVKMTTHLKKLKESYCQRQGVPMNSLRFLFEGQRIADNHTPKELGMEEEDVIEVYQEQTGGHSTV
Beacon interf DR = shows spectral interference in the DNMT1 beacon assay; 200 tested, under 10 active; molecular beacon fluorescence, spectral interference counter-screen; shares compounds with DNMT1 block; AID 602382; IC50, µM; call rule not given here
DNMT1 confirm = DNMT1 inhibition confirmation, single concentration. inhibition, % at 10 µM. shares compounds with DNMT1 block. 2,300 compounds, 8% hits. DNMT1 molecular beacon HinP1I cleavage, fluorescence;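 active = average inhibition of at least 30% in the single-concentration confirmation test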
DNMT1 interf = counter-screen for DNMT1 inhibitors: spectral interference; shares compounds with DNMT1 block; 2,300 compounds, 1% hits; AID 602387; DNMT1 molecular beacon spectral interference counterscreen, fluorescence 485/520; activation (fluorescence interference), % at 10 µM;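 active = activation of at least 30% at 10 µM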;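 note: DNMT1 catalytic domain with a HinP1I cleavage step and a FAM/dabcyl DNA beacon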
An asterisk follows results filed as active; x = no result given; + = active, no number.

SMILES	LMPTP block	Scp-1 inhibitor	DNMT1 block	STEP inh	SUMO1-SIM PPI	DNMT1 confirm	DNMT1 interf	others
O=C(CSc1nnc(-c2ccc(OC(F)F)cc2)o1)NC(=O)NCc1ccco1	13	49	83*	6	4	26	4
CC1CC1C(=O)OCC(=O)Nc1ccc(S(=O)(=O)N2CCOCC2)cc1 (centres undefined)	0	-4	-1	-3	0	x	x
Cc1noc(C)c1NC(=O)N(C)C[C@@H]1OCc2cnnn2CCCC(=O)N([C@H](C)CO)C[C@@H]1C	-1	x	1	8	14	x	x
CC1CCCCC12NC(=O)N(CC(=O)N1CCN(S(=O)(=O)Cc3ccccc3)CC1)C2=O (centres undefined)	-9	-14	-4	-2	-14	x	x
CCOC(=O)c1c(S(=O)(=O)NCC(=O)Nc2ccc(F)cc2)c(C)n(C)c1C	-1	4	0	-3	3	x	x
Cc1ccc(O)c(NC(=O)c2onc(C)c2Cl)c1	-1	-1	-1	0	1	x	x
CCOc1ccc(NC(=S)NC(=O)/C=C/c2ccc(C)cc2)c([N+](=O)[O-])c1	1	-11	53*	2	-5	2	-4
O=C(CCN1CCc2ccccc21)c1ccc2c(c1)OCCO2	25	1	54*	2	-10	2	1
Oc1ccc(F)c2cccnc12	1	-7	68*	1	-2	3	3
CCNc1nc(NCC)nc(C(=O)NN)n1	-1	-4	91*	0	-2	5	6
C[C@H](CO)N1C[C@H](C)[C@H](CN(C)S(=O)(=O)c2cccs2)Oc2ncc(-c3cc4ccccc4o3)cc2C1=O	2	x	-5	-2	-18	x	x
COc1cc2sc3ccc(-c4ccc(N(C)C)nc4)cc3c(=O)c2cc1OC	x	0	x	x	x	x	x
COCCCn1c2nc3ccccc3nc2c2c(=O)n(Cc3ccc(Cl)cc3)cnc21	3	-2	-6	4	-19	x	x
CCOC(=O)/C=c1\s/c(=C\c2ccc3cc(OC)ccc3c2)c(=O)n1CC(=O)NCC1CCCO1 (centres undefined)	-1	-8	58*	-3	-1	7	-1
CC(C)(C)OC(=O)NCc1ccc(NC(=O)c2nc[nH]c2C(=O)NCCCNC(=O)c2[nH]cnc2C(=O)Nc2ccc(CNC(=O)OC(C)(C)C)cc2)cc1	-4	1	60*	-4	2	1	-2
COc1cc(NC(=S)NCCCN2CCOCC2)c(OC)cc1Cl	-4	-4	0	-1	4	x	x
Cc1sc(NC(=O)c2cc(-c3ccc(Cl)cc3)nc3ccccc23)c(C(N)=O)c1C	14	2	61*	3	0	0	-7
CN(C)CCc1cc2c(c3c1ccc1ccccc13)OCO2	-1	-4	60*	4	-15	37*	6	Beacon interf DR=>99
COc1ccc(-c2cc(=O)c3ccc(O)cc3o2)cc1	1	-4	-3	-2	-4	x	x
O=C(COC(=O)c1cc(-c2ccco2)nc2ccccc12)NCc1ccc2c(c1)OCO2	26	46	77*	0	0	8	8
CC(=O)N1N=C(c2ccccc2)CC1c1ccccc1 (centres undefined)	1	-7	88*	5	-2	7	6
Cc1nn(CCc2nc(-c3ccco3)cs2)c2[nH]c(=O)cc(C(F)(F)F)c12	2	20	61*	8	32	0	-2
COc1ccc(Nc2nc(OC)nc(OC)n2)cc1	-1	1	-4	-1	6	x	x
COc1ccc(-n2nc3c(N4CCC(C(=O)NCc5ccccc5C)CC4)nnc(C)c3c2C)cc1	26	30	21	-2	16	x	x
CC(C)=CCC1=C(OCC(=O)O)C(=O)c2ccccc2C1=O	6	-4	71*	8	27	-4	1
SMILES	LMPTP block	Scp-1 inhibitor	DNMT1 block	STEP inh	SUMO1-SIM PPI	DNMT1 confirm	DNMT1 interf	others
COc1ccc(NC(=S)NCc2cccnc2)cc1	-1	3	89*	0	3	3	3
O=C(COC(=O)c1ccccc1Br)NCCC1=CCCCC1	0	-7	0	-2	1	x	x
Cc1cccc(-n2cnc(C(=O)NNC(=S)Nc3ccc(Cl)cc3)c2)n1	1	-4	-4	4	11	x	x
COc1cc(/C=C2\CCCc3c2nc2ccccc2c3C(=O)O)cc(Br)c1O	-7	-8	0	3	0	x	x
Cn1ccsc1=NC(=O)c1ccc([N+](=O)[O-])o1	2	65*	59*	36	-19	3	0
CCCCNC(=O)c1ccc(CS(=O)(=O)c2cccc(C(F)(F)F)c2)o1	0	0	0	-1	3	x	x
COC(=O)c1sccc1NC(=O)CSc1ccccc1NC(=O)CNC(C)C	1	-4	-6	-1	-3	x	x
CCCCNc1ccc(C(CC(N)=O)NC(=O)Cc2cccc3ccccc23)cc1[N+](=O)[O-] (centres undefined)	2	-6	51*	1	-4	6	12
O=C(N/N=C/c1cc(Cl)ccc1O)c1ccc(Br)cc1	72*	98*	81*	91*	5	9	4
O=S(=O)(c1ccc2c(c1)CCN2)N1CCOCC1	1	-1	102*	0	-1	3	5
O=C(Nc1nnc(-c2ccccc2)s1)c1ccc(F)cc1	-1	-2	72*	-1	-2	2	1
c1ccc(CN(CCN2CCOCC2)Cc2ccccc2)cc1	0	-1	-4	-1	-2	x	x
CC(CC(=O)Nc1ccc2c(c1)c(=O)n(C)n2Cc1ccc(F)cc1)c1ccccc1 (centres undefined)	-1	x	-6	-1	6	x	x
Cc1[nH]n(C)c(=O)c1[N+](=O)[O-]	-1	2	56*	-2	1	2	3
Nc1c(C(=O)N/N=C/c2ccc(OCc3ccccc3)cc2)cnn1-c1ccccc1	50*	5	51*	13	19	1	4
Cc1ccc(C(=O)OCC(=O)NCc2ccco2)s1	4	39	58*	0	0	1	-1
CC(=O)Oc1cccc2c1C(=O)c1c(OC(C)=O)cc(C(=O)O)cc1C2=O	1	-6	-19	-1	-17	x	x
NC(=O)CC(NC(=O)Cc1cccc2ccccc12)c1ccc(NCCOc2ccccc2)c([N+](=O)[O-])c1 (centres undefined)	1	8	51*	2	-17	1	-2
O=C(COC(=O)c1ccccc1Cl)NCc1ccco1	12	40	85*	3	6	10	5
